These results are taken from ChEMBL document CHEMBL1140478, “Preparation and antitubercular activities of alkylated amino alcohols and their glycosylated derivatives” (Bioorg Med Chem, 2007).

For data set [1], the system named is Mycobacterium tuberculosis. As to the kind of experiment: Antimycobacterial activity against Mycobacterium tuberculosis H37Rv by microplate alamar blue assay. In kind it is functional. The method in brief: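 M. tuberculosis H37Rv (ATCC 27294) exposed to decreasing compound concentrations in Middlebrook 7H9 medium. Growth read by Microplate Alamar Blue Assay. MIC taken as the lowest concentration that […]. Values are means of three separate experiments. Rifampicin at 1.0 µg/mL served as internal control.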
On the technique in general: Resazurin is reduced to fluorescent resorufin, in cell work by metabolically active cells.

Data set [2] can be described thus: Cell proliferation of mouse […] cells at 0.05 ug/mL by MTT assay. The class given is ADME, cell-based, J774.A1. To be noted: J774A.1 cells, read-out: Activity. The method, boiled down: (§1)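 Supernatants removed, cells given supplemented RPMI plus MTT (5 mg/mL) for 4 h at 37 °C, 5% CO2. Reaction stopped with acidic isopropanol (HCl), 10 min at room temperature, OD read at 570 nm. Proliferation and cytotoxicity calculated by formulae.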
Background: Formazan colour is commonly taken as a measure of viable cells.

A short description of data set [3]: Cell proliferation of mouse […] cells at 0.5 ug/mL by MTT assay. In kind it is ADME, cell-based, J774.A1. Conditions: J774A.1 cells, read-out: Activity. The method in brief:
as §1

Data set [4] in a line: Cell proliferation of mouse […] cells at 0.005 ug/mL by MTT assay. The class given is ADME, cell-based, J774.A1. To be noted: J774A.1 cells, read-out: Activity. The method, boiled down: as §1
In data set [5] the test system is J774.A1. As to the kind of experiment: Cytotoxicity against mouse […] cells at 0.05 ug/mL by MTT assay. The class given is cell-based. The method, boiled down:
as §1

The subject of data set [6] is J774.A1. The experiment in a line: Cytotoxicity against mouse […] cells at 0.005 ug/mL by MTT assay. The class given is cell-based. The method in brief: as §1
In data set [7] the test system is J774.A1. The experiment in a line: Cytotoxicity against mouse […] cells at 0.5 ug/mL by MTT assay. In kind it is cell-based. The method in brief:
as §1

As for `CCCCCCCCCCC(O)CNC[C@H]1O[C@@H]2OC(C)(C)O[C@@H]2[C@H]2OC(C)(C)O[C@H]21` (stereo partly specified), in data set [1], the minimal inhibitory concentration (MIC) came to 28 µM.

As for `CCCCCCCCCCCCCCN(CCO)C[C@H]1O[C@@H]2OC(C)(C)O[C@@H]2[C@H]2OC(C)(C)O[C@H]21`, in data set [2], the viability at 0.05 ug/mL is 135%. Besides, the viability at 0.5 ug/mL in data set [3] was 118%. In data set [4], the viability at 0.005 ug/mL turned out to be 113%. Also, the Activity entry in the data set with J774.A1 [5], in the data set on J774.A1 [6] and in the data set on J774.A1 [7] was “Not Active” throughout. The compound further showed an MIC in data set [1] of 12 µM.

In data set [1], `CCCCCCCCNCCO` came in with an MIC of 578 µM.

Regarding `CCCCC(CC)CN(CCO)C[C@H]1O[C@@H]2OC(C)(C)O[C@@H]2[C@H]2OC(C)(C)O[C@H]21` (stereo partly specified), the minimal inhibitory concentration (MIC) in data set [1] is > 240 µM.

Turning to `CCCCC(CC)CNCCO` (stereo unspecified), the minimal inhibitory concentration (MIC) in data set [1] was > 578 µM.

Turning to `CCCCCCCCCCC(O)CN` (stereo unspecified), in data set [2], the viability at 0.05 ug/mL amounted to 112%. Also, the viability at 0.5 ug/mL in data set [3] was 96.4%. In addition, the viability at 0.005 ug/mL in data set [4] stood at 110%. Besides, the Activity result is “Not Active” with J774.A1 [5], “Not Active” in the data set on J774.A1 [6] and 31.1% in the data set with J774.A1 [7]. In data set [1], this compound gave a minimum inhibitory concentration (MIC) of 15 µM.

`CCCCCCCCCCN(CCO)C[C@H]1O[C@@H]2OC(C)(C)O[C@@H]2[C@H]2OC(C)(C)O[C@H]21` showed a minimum inhibitory concentration (MIC) in data set [1] of 225 µM.

On to `CCCCCCCCCCCCCCNCCO` [MYRALACT], for which it took 51 µM to inhibit growth in data set [1] (MIC).

`NNC(=O)c1ccncc1` [ISONIAZID] registered a minimal inhibitory concentration (MIC) in data set [1] of 0.2 µg/mL.

With `CC[C@@H](CO)NCCN[C@@H](CC)CO` [ETHAMBUTOL], the minimum inhibitory concentration (MIC) in data set [1] is 3.25 µg/mL.

As for `CCCCCCCCCCCCCCCCNCCO`, the minimal inhibitory concentration (MIC) in data set [1] worked out at 46 µM.

In the case of `CCCCCCCCCCCCCCCCN(CCO)C[C@H]1O[C@@H]2OC(C)(C)O[C@@H]2[C@H]2OC(C)(C)O[C@H]21`, the viability at 0.5 ug/mL in data set [3] is 149%. In addition, the viability at 0.005 ug/mL in data set [4] came out at 104%. Also, the Activity in the data set with J774.A1 [5] came out at 16.3%; with J774.A1 [6], 10.6%; with J774.A1 [7] it was 17.4%. The compound also registered an MIC in data set [1] of 11 µM.

Turning to `CO[C@H]1/C=C/O[C@@]2(C)Oc3c(C)c(O)c4c(O)c(c(/C=N/N5CCN(C)CC5)c(O)c4c3C2=O)NC(=O)/C(C)=C\C=C\[C@H](C)[C@H](O)[C@@H](C)[C@@H](O)[C@@H](C)[C@H](OC(C)=O)[C@@H]1C` [RIFAMPIN], in data set [1], the MIC is 1 µg/mL.

`CCCCCCCCN(CCO)C[C@H]1O[C@@H]2OC(C)(C)O[C@@H]2[C@H]2OC(C)(C)O[C@H]21`: in data set [1], inhibition of growth (MIC) required 241 µM.

For `CCCCCCCCCCNCCO`, the minimal inhibitory concentration (MIC) in data set [1] was found to be 248 µM.

As for `CCCCCCCCCCCCN(CCO)C[C@H]1O[C@@H]2OC(C)(C)O[C@@H]2[C@H]2OC(C)(C)O[C@H]21`, the viability at 0.05 ug/mL in data set [2] was 98.9%. Further, the viability at 0.5 ug/mL in data set [3] is 96.6%. Further, the viability at 0.005 ug/mL in data set [4] was determined as 98.3%. For the same compound, the Activity result with J774.A1 [5], with J774.A1 [6] and in the data set with J774.A1 [7] was “Not Active” throughout. The compound also came in with an MIC in data set [1] of 6 µM.

As to `CCCCCCCCCCCCNCCO`, the viability at 0.05 ug/mL in data set [2] worked out at 77.6%. For the same compound, in data set [3], the viability at 0.5 ug/mL worked out at 90.9%. For the same compound, the viability at 0.005 ug/mL in data set [4] is 92.7%. Further, the Activity amounted to 8.4% in the data set on J774.A1 [5], 12.1% in the data set with J774.A1 [6] and 21.3% in the data set with J774.A1 [7]. For the same compound, the MIC in data set [1] was 27 µM.

What is called MIC is the smallest concentration in the dilution series that meets the test's criterion for growth inhibition. A lower MIC goes with greater potency.
